pIC50: −log10 of the molar value. In brackets after ≈: the same amount, converted by molar mass.
Legend:
[1] = molecular target: T1, Quinolone resistance protein NorA (Staphylococcus aureus, UniProt P0A0J7); test: Inhibition of NorA efflux pump in Staphylococcus aureus 1199B assessed as reduction in EtBr efflux incubated for 20 mins measured for 5 mins by real-time fluorometric analysis
T1 sequence (P0A0J7 whole entry): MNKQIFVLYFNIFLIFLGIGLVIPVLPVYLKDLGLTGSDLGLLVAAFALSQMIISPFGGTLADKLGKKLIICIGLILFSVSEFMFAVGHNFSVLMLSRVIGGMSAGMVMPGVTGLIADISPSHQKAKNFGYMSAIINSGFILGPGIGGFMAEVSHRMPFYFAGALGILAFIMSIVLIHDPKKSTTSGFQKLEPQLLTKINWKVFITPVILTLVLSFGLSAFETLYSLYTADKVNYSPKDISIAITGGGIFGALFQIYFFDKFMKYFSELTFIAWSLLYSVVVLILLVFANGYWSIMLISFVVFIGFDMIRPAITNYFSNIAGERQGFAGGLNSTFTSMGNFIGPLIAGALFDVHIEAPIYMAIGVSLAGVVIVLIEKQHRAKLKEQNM
How it was run: (§1)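 SA-1199B (norA-overexpressing) grown overnight in cation-supplemented Mueller-Hinton broth, diluted 25-fold and grown at 35 °C to OD600 0.7–0.8. Loaded with EtBr 25 µM plus CCCP 100 µM (final), then resuspended in fresh broth. Fluorescence read at ex 485/em 645 nm for 5 min, ± compound. Efflux inhibition in % relative to untreated cells; screened at 50 µM. IC50 from concentration series; triplicate, two technical replicates each.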

Staphylococcus aureus = test: Antimicrobial activity against Staphylococcus aureus 1199B by microdilution method; format: functional
How it was run: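 MIC by broth microdilution following CLSI guidelines against S. aureus SA-1199B, a strain that overexpresses norA. Run on compounds giving at least 80% EtBr efflux inhibition and on selected weaker ones.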

[2] = molecular target: T2, Quinolone resistance protein NorA (Staphylococcus aureus) (UniProt P0A0J7); test: Inhibition of NorA efflux pump in Staphylococcus aureus 1199B assessed as reduction in EtBr efflux at 50 uM incubated for 20 mins measured for 5 mins by real-time fluorometric analysis; how it was run: as §1
T2 sequence (whole entry): T1 sequence (P0A0J7 whole entry)

Liver microsome [3] = test: Drug level in human liver microsomes treated with Ethyl 5-(3-Aminopropoxy)-1-benzyl-2-methyl-(1H)-indole-3-carboxylate at 10 uM preincubated for 5 mins followed by NADPH addition measured after 30 mins by HPLC-MS/MS analysis; format: ADME; conditions: 0.5 h
How it was run: (§2)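 Human liver microsomes at 0.5 mg protein/ml in 100 mM potassium phosphate pH 7.4. Substrate at 10 µM final, pre-incubated 5 min at 37 °C with shaking, then started with 1 mM NADPH. Quenched at 0 and 30 min with cold acetonitrile containing labetalol internal standard. Spun 12000 g, 5 min, 4 °C; supernatant analysed by UHPLC C18 HPLC-MS/MS.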

[4] = Solubility of the compound in D2O solution at 25 degC by 1H NMR analysis; format: physicochemical
How it was run: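 1H NMR in D2O at 25 °C with TSP internal standard, following a literature procedure.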

[5] = Metabolic stability in human liver microsomes assessed as compound remaining after at 10 uM preincubated for 5 mins followed by NADPH addition measured after 30 mins by HPLC-MS/MS analysis; format: ADME; conditions: read-out: Stability; how it was run: as §2
[6] = molecular target: T2, Quinolone resistance protein NorA (Staphylococcus aureus); test: Inhibition of NorA efflux pump in Staphylococcus aureus assessed as potentiation of ciprofloxacin-mediated antibacterial activity at 1.5 ug/ml relative to control
Liver microsome [7] = test: Drug level in human liver microsomes treated with Ethyl 1-benzyl-2-methyl-5-(3-(piperidin-1-yl)propoxy)-1H-indole-3-carboxylate at 10 uM preincubated for 5 mins followed by NADPH addition measured after 30 mins by HPLC-MS/MS analysis; format: ADME; conditions: 0.5 h; how it was run: as §2
Liver microsome [8] = test: Drug level in human liver microsomes treated with Ethyl 1-(2-Methoxybenzyl)-2-methyl-5-(3-(piperidin-1-yl)-propoxy)-1H-indole-3-carboxylate at 10 uM preincubated for 5 mins followed by NADPH addition measured after 30 mins by HPLC-MS/MS analysis; format: ADME; conditions: 0.5 h; how it was run: as §2
Liver microsome [9] = test: Drug level in human liver microsomes treated with Ethyl 1-Benzyl-2-methyl-5-(2-(piperazin-1-yl)ethoxy)-1H-indole-3-carboxylate at 10 uM preincubated for 5 mins followed by NADPH addition measured after 30 mins by HPLC-MS/MS analysis; format: ADME; conditions: 0.5 h; how it was run: as §2
Liver microsome [10] = test: Drug level in human liver microsomes treated with Ethyl 1-Benzyl-2-methyl-5-(3-(piperazin1-yl)propoxy)-(1H)-indole-3-carboxylate at 10 uM preincubated for 5 mins followed by NADPH addition measured after 30 mins by HPLC-MS/MS analysis; format: ADME; conditions: 0.5 h; how it was run: as §2

Row | SMILES | pIC50 [1] | MIC (Staphylococcus aureus) | inhibition [2] | other results
1 | CCOC(=O)c1c(C)n(Cc2cccc(OC)c2)c2ccc(OCCCN3CCCCC3)cc12 | 5.14 | > 100 µg/mL | 77.1% | –
2 | CCOC(=O)c1c(C)[nH]c2ccc(OCCCN)cc12 | – | – | – | Drug metabolism (Liver microsome [3]): metabolite_detected
3 | CCOC(=O)c1c(C)n(Cc2ccccc2)c2ccc(OC(C)=O)cc12 | – | – | 20.4% | –
4 | CCOC(=O)c1c(C)n(Cc2ccccc2)c2ccc(C(F)(F)F)cc12 | – | – | 36.6% | –
5 | CCOC(=O)c1c(C)n(Cc2ccccc2F)c2ccc(OCCCN3CCCCC3)cc12 | 5.32 | > 100 µg/mL | 89% | –
6 | CCOC(=O)c1c(C)n(Cc2ccccc2)c2ccc(OCC(CF)N3CCCCC3)cc12 (configuration not stated) | – | > 100 µg/mL | 38.5% | –
7 | CCOC(=O)c1c(C)n(Cc2ccccc2)c2ccc(OCCN3CCN(C)CC3)cc12 | 5.00 | > 100 µg/mL | 99.7% | –
8 | CCOC(=O)c1c(C)n(Cc2ccccc2[N+](=O)[O-])c2ccc(OCCCN3CCCCC3)cc12 | 5.20 | > 100 µg/mL | 91.8% | solubility [4]: 14 µM (≈ 6.71 µg/mL); remaining at 0.5 h, 10 µM [5]: 89%
9 | CCOC(=O)c1c(C)n(Cc2ccccc2)c2ccc(OCC(O)CN3CCCCCC3)cc12 (configuration not stated) | 5.17 | 100 µg/mL (≈ 215 µM) | 92.8% | –
10 | CCOC(=O)c1c(C)n(Cc2ccccc2)c2ccc(OCCN)cc12 | – | – | 67.7% | –
11 | O=[N+]([O-])c1ccc2[nH]c(-c3ccccc3)cc2c1 | – | – | – | fold change (FC) [6]: 4
12 | CCOC(=O)c1c(C)n(Cc2cccc(C)c2)c2ccc(OCCCN3CCCCC3)cc12 | 5.21 | 50 µg/mL (≈ 111 µM) | 70.9% | –
13 | CCOC(=O)c1c(C)n(Cc2ccccc2)c2ccc(OCCN3CCOCC3)cc12 | 4.77 | > 100 µg/mL | 90.9% | –
14 | CCOC(=O)c1c(C)n(Cc2ccccc2)c2ccc(OCCCNCc3ccccc3)cc12 | – | – | 45.4% | –
15 | CCOC(=O)c1c(C)[nH]c2ccc(OCCCN3CCCCC3)cc12 | – | – | 34.2% | Drug metabolism (Liver microsome [7]): metabolite_detected; Drug metabolism (Liver microsome [8]): metabolite_detected
16 | Cc1c(C(=O)O)c2cc(OCCN3CCNCC3)ccc2n1Cc1ccccc1 | – | – | – | Drug metabolism (Liver microsome [9]): metabolite_detected
17 | Cc1c(C(=O)O)c2cc(OCCCN3CCNCC3)ccc2n1Cc1ccccc1 | – | – | – | Drug metabolism (Liver microsome [10]): metabolite_detected
18 | CCOC(=O)c1c(C)n(Cc2ccccc2C)c2ccc(OCCCN3CCCCC3)cc12 | 5.32 | 25 µg/mL (≈ 55.7 µM) | 54% | –
19 | CCOC(=O)c1c(C)n(Cc2ccccc2)c2ccc(OCCN(C)C)cc12 | 4.65 | > 100 µg/mL | 98.2% | –
20 | Cc1c(C(=O)O)c2cc(OCCCN3CCCCC3)ccc2n1Cc1ccccc1 | – | – | 0% | Drug metabolism (Liver microsome [7]): metabolite_detected
21 | CCOC(=O)c1c(C)n(Cc2ccccc2)c2ccc(OCC(N)CO)cc12 (configuration not stated) | 4.98 | > 100 µg/mL | 100% | –
22 | CCOC(=O)c1c(C)n(Cc2ccc(F)cc2)c2ccc(OCCCN3CCCCC3)cc12 | 5.06 | > 100 µg/mL | 91.1% | –
23 | CCOC(=O)c1c(C)n(Cc2ccccc2)c2ccc(O)cc12 | – | > 100 µg/mL | 1% | –
24 | CCOC(=O)c1c(C)n(Cc2ccccc2)c2ccc(OCCN3CCCCC3)cc12 | 4.94 | > 100 µg/mL | 100% | –
25 | CCOC(=O)c1c(C)n(Cc2ccccc2)c2ccc([N+](=O)[O-])cc12 | – | – | 9.1% | –

Row | SMILES | pIC50 [1] | MIC (Staphylococcus aureus) | inhibition [2] | other results
26 | CCOC(=O)c1c(C)n(Cc2ccc(C)cc2)c2ccc(OCCCN3CCCCC3)cc12 | 5.17 | 25 µg/mL (≈ 55.7 µM) | 58.3% | –
27 | CCOC(=O)c1c(C)n(Cc2ccccc2)c2ccc(OCC(O)CN3CCOCC3)cc12 (configuration not stated) | 4.77 | > 100 µg/mL | 99% | –
28 | CCOC(=O)c1c(C)n(Cc2ccccc2)c2ccc(OCCCN3CCC(F)(F)CC3)cc12 | – | – | 25.9% | –
29 | CCOC(=O)Cc1c(C)n(Cc2ccccc2)c2ccc(OCCCN3CCCCCC3)cc12 | 5.21 | 100 µg/mL (≈ 216 µM) | 98.4% | –
30 | CCOC(=O)c1c(C)[nH]c2ccc(OCCCN3CCNCC3)cc12 | – | – | – | Drug metabolism (Liver microsome [10]): metabolite_detected
31 | Cc1c(C(=O)O)c2cc(OCCCN)ccc2n1Cc1ccccc1 | – | – | – | Drug metabolism (Liver microsome [3]): metabolite_detected
32 | CCOC(=O)c1c(C)n(Cc2ccccc2)c2ccc(OCCc3ccccc3)cc12 | – | > 100 µg/mL | 4.7% | –
33 | CCOC(=O)c1c(C)n(Cc2ccccc2)c2ccc(OCC(O)CN3CCCCC3)cc12 (configuration not stated) | 5.24 | > 100 µg/mL | 99.3% | –
34 | CCOC(=O)c1c(C)n(Cc2ccccc2)c2ccc(OCCCCN)cc12 | 5.17 | 100 µg/mL (≈ 263 µM) | 93.7% | –
35 | CCOC(=O)c1c(C)n(Cc2cccc([N+](=O)[O-])c2)c2ccc(OCCCN3CCCCC3)cc12 | 5.36 | > 100 µg/mL | 85.1% | –
36 | CCOC(=O)c1c(C)n(Cc2ccccc2)c2ccc(OCCCCN3CCNCC3)cc12 | – | > 100 µg/mL | 71.9% | –
37 | Cc1cc2cc(OCCCN3CCCCC3)ccc2n1Cc1ccccc1 | 5.18 | 0.63 µg/mL (≈ 1.74 µM) | 95.6% | solubility [4]: 70 µM (≈ 25.4 µg/mL); remaining at 0.5 h, 10 µM [5]: 100%
38 | CCOC(=O)c1c(C)n(Cc2ccccc2)c2ccc(OCCCN3CCCCCC3)cc12 | – | > 100 µg/mL | 77.4% | –
39 | CCOC(=O)c1c(C)n(Cc2ccccc2)c2ccc(OCC(O)CN)cc12 (configuration not stated) | 4.77 | > 100 µg/mL | 100% | –
40 | CCOC(=O)c1c(C)n(Cc2ccc(OC)cc2)c2ccc(OCCCN3CCCCC3)cc12 | 5.15 | > 100 µg/mL | 77.7% | –
41 | CCOC(=O)c1c(C)n(Cc2cccc(C(F)(F)F)c2)c2ccc(OCCCN3CCCCC3)cc12 | 4.85 | > 100 µg/mL | 12.9% | –
42 | CCOC(=O)c1c(C)n(Cc2ccccc2)c2ccc(OCCCN3CCN(C)CC3)cc12 | 4.92 | > 100 µg/mL | 100% | –
43 | CCOC(=O)c1c(C)n(Cc2ccc(C(F)(F)F)cc2)c2ccc(OCCCN3CCCCC3)cc12 | 4.85 | > 100 µg/mL | 77.7% | –
44 | CCOC(=O)c1c(C)n(Cc2ccc([N+](=O)[O-])cc2)c2ccc(OCCCN3CCCCC3)cc12 | 5.19 | > 100 µg/mL | 89.9% | –
45 | CCOC(=O)c1c(C)n(Cc2ccccc2O)c2ccc(OCCCN3CCCCC3)cc12 | – | – | – | Drug metabolism (Liver microsome [8]): metabolite_detected
46 | CCOC(=O)c1c(C)[nH]c2ccc(OCCN3CCNCC3)cc12 | – | – | – | Drug metabolism (Liver microsome [9]): metabolite_detected
47 | CCOC(=O)c1c(C)n(Cc2cccc(F)c2)c2ccc(OCCCN3CCCCC3)cc12 | 5.21 | > 100 µg/mL | 89.7% | –
48 | CCOC(=O)c1c(C)n(CCc2ccccc2)c2ccc(OCCCN3CCCCC3)cc12 | 4.86 | > 100 µg/mL | 99.3% | –
49 | CCOC(=O)c1c(C)n(Cc2ccccc2)c2ccc(OCCCN3CCOCC3)cc12 | 4.97 | > 100 µg/mL | 98.6% | –

Source: ChEMBL document CHEMBL3774342, “Indole Based Weapons to Fight Antibiotic Resistance: A Structure-Activity Relationship Study” (J Med Chem, 2016)
